Assay results from ChEMBL document CHEMBL4190280, “Topological pattern for the search of new active drugs against methicillin resistant Staphylococcus aureus” (2017).
Converted amounts (≈) assume the structure as drawn.

Key:
[1] = tested on: Staphylococcus aureus; assay: Antibacterial activity against methicillin-resistant Staphylococcus aureus subsp. aureus Rosenbach 1884; format: functional
Summary of the method: (§1)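 In vitro testing against MRSA by standard techniques, following the Spanish Society of Clinical Microbiology and Infectious Diseases (SEIMC) recommended protocol. MIC and MBC were determined, with concentrations compared in double (twofold) dilution steps.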

[2] = tested on: Staphylococcus aureus; assay: Bactericidal activity against methicillin-resistant Staphylococcus aureus subsp. aureus Rosenbach 1884; format: functional; summary of the method: as §1

SMILES | MIC [1] | MBC [2]
CO[C@@]12[C@H](COC(N)=O)C3=C(C(=O)C(C)=C(N)C3=O)N1C[C@@H]1N[C@@H]12 [MITOMYCIN] | 0.5 µg/mL (≈ 1.5 µM) | 4 µg/mL (≈ 12 µM)
Cc1nccn1-c1cc2c(cc1F)c(=O)c(C(=O)O)cn2C1CC1 | 32 µg/mL (≈ 97.8 µM) | > 512 µg/mL
O=C(O)c1cn(C2CC2)c2cc(N3CCNCC3)c(F)cc2c1=O [CIPROFLOXACIN] | 0.5 µg/mL (≈ 1.51 µM) | 256 µg/mL (≈ 773 µM)
O=C(O)c1cn(C2CC2)c2cc(F)c(F)cc2c1=O | 64 µg/mL (≈ 241 µM) | > 512 µg/mL
CC1(C)[C@H](C(=O)O[C@H](C#N)c2cccc(Oc3ccccc3)c2)[C@@H]1/C=C(\Cl)C(F)(F)F [GAMMA-CYHALOTHRIN] | > 512 µg/mL | > 512 µg/mL
Nc1nnc(-c2cccc(Cl)c2Cl)c(N)n1 [LAMOTRIGINE] | > 512 µg/mL | > 512 µg/mL
CN(Cc1cccc2ccccc12)c1cc2c(cc1F)c(=O)c(C(=O)O)cn2C1CC1 | 1 µg/mL (≈ 2.4 µM) | 128 µg/mL (≈ 307 µM)
O=C(O)c1cn(C2CC2)c2cc(Cl)c(F)cc2c1=O | 32 µg/mL (≈ 114 µM) | 512 µg/mL (≈ 1820 µM)
COc1cc2c(cc1OC)CN(c1cc3c(cc1F)c(=O)c(C(=O)O)cn3C1CC1)CC2 | 1 µg/mL (≈ 2.28 µM) | 128 µg/mL (≈ 292 µM)
